{"data": "Measured values collected from several papers", "cell line": "NCI-H460", "effect on": "cell growth or viability", "note": "Compare with care: the assays were run in different laboratories. pEC50, pIC50: −log10 of the molar value."}
{"SMILES": "CCCc1n(Cc2ccc3ccccc3n2)cc[n+]1Cc1ccc2ccccc2n1", "test": "SRB", "quantity": "TGI", "result": "11700 nM"}
{"SMILES": "COc1ccc(C(=O)/C=C/c2cccc3ccccc23)cc1S(N)(=O)=O", "test": "SRB", "conditions": "10 µM", "quantity": "inhibition", "result": "98%"}
{"SMILES": "C=C(Cl)C(=O)Nc1cc(Nc2nc(N3CCOCC3)c3sccc3n2)c(OC)cc1N(C)CCN(C)C", "test": "MTT", "quantity": "pIC50", "result": 5.73}
{"SMILES": "Cc1n(Cc2ccc3ccccc3n2)cc[n+]1Cc1ccc2ccccc2c1", "test": "SRB", "quantity": "TGI", "result": "14400 nM"}
{"SMILES": "C=CC(=O)Nc1cc(Nc2nc(N3CCc4sccc4C3)c3cccnc3n2)c(OC)cc1N1CCOCC1", "test": "MTT", "quantity": "pIC50", "result": "< 4.30"}
{"SMILES": "CN1C[C@H](C(=O)N[C@]2(C)O[C@@]3(O)[C@@H]4CCCN4C(=O)[C@H](Cc4ccccc4)N3C2=O)C[C@@H]2c3cccc4[nH]cc(c34)C[C@H]21", "test": "MTT", "conditions": "72 h", "quantity": "pEC50", "result": 4.17}
{"SMILES": "COc1ccc(C(=O)/C=C/c2cc3c(cc2Br)OCO3)cc1S(N)(=O)=O", "test": "SRB", "conditions": "48 h", "quantity": "GI50", "result": "4000 nM"}
{"SMILES": "C=CC(=O)Nc1cc(Nc2nc(N3CCc4sccc4C3)c3cccnc3n2)c(OC)cc1N1CCSCC1", "test": "MTT", "quantity": "pIC50", "result": 6.64}
{"SMILES": "COc1ccc(-c2ccc(-c3ccc(C(=N)N)nc3)s2)cc1Cl", "test": "SRB", "quantity": "GI50", "result": "1800 nM"}
{"SMILES": "C=CC(=O)Nc1cc(Nc2nc(N3CCc4sccc4C3)c3cccnc3n2)c(OC)cc1N1CCC(N(C)C)CC1", "test": "MTT", "quantity": "pIC50", "result": 6.25}
{"SMILES": "CCc1n(Cc2ccc3ccccc3n2)cc[n+]1Cc1ccc2ccccc2c1", "test": "SRB", "quantity": "TGI", "result": "10800 nM"}
{"SMILES": "COc1ccccc1/C=C/C(=O)c1ccc(OC)c(S(N)(=O)=O)c1", "test": "SRB", "conditions": "48 h", "quantity": "GI50", "result": "2100 nM"}
{"SMILES": "C/C=C/C(=O)Nc1cc(Nc2nc(Nc3cnn(C)c3)c3sccc3n2)c(OC)cc1N(C)CCN(C)C", "test": "MTT", "quantity": "pIC50", "result": "< 4.30"}
{"SMILES": "S=C([S][Au-][P+](CCCCCC[P+]([Au-][S]C(=S)n1cccn1)(c1ccccc1)c1ccccc1)(c1ccccc1)c1ccccc1)n1cccn1", "test": "SRB", "quantity": "GI50", "result": "1430 nM"}
{"SMILES": "COc1ccc(C(=O)/C=C/c2ccc3ccccc3c2)cc1S(N)(=O)=O", "test": "SRB", "conditions": "10 µM", "quantity": "inhibition", "result": "98%"}
{"SMILES": "COc1cccc(Oc2ccccc2NC(=O)CNC(=O)c2cccc3ccccc23)c1", "test": "SRB", "conditions": "48 h", "quantity": "GI50", "result": "295 nM"}
{"SMILES": "COc1ccc(C(=O)/C=C/c2ccc(Cl)c(Cl)c2)cc1S(N)(=O)=O", "test": "SRB", "conditions": "48 h", "quantity": "GI50", "result": "2800 nM"}
{"SMILES": "c1ccc2cc(Cn3cc[n+](Cc4ccc5ccccc5c4)c3)ccc2c1", "test": "SRB", "quantity": "TGI", "result": "10400 nM"}
{"SMILES": "COc1cc(N(C)CCN(C)C)c(NC(=O)C=C(C)C)cc1Nc1nc(Nc2cnn(C)c2)c2sccc2n1", "test": "MTT", "quantity": "pIC50", "result": 5.88}
{"SMILES": "COc1ccc(C(=O)/C=C/c2ccccc2Br)cc1S(N)(=O)=O", "test": "SRB", "conditions": "48 h", "quantity": "GI50", "result": "2000 nM"}
